ChEMBL document CHEMBL1148506, “Structure-activity relationships of new 1H-imidazo[4,5-c]quinolin-4-amine derivatives as allosteric enhancers of the A3 adenosine receptor” (J Med Chem, 2006)

How the values were obtained:
[1] = biological target: T1, Adenosine receptor A3 (Homo sapiens) (UniProt P0DMS8); experiment: Decrease in dissociation of [125I]I-AB-MECA from human adenosine A3 receptor in CHO membrane at 10 uM relative to control after 30 min; format: cell membranes; design: scale not given: the % may be the effect or the level left
T1 sequence (whole entry): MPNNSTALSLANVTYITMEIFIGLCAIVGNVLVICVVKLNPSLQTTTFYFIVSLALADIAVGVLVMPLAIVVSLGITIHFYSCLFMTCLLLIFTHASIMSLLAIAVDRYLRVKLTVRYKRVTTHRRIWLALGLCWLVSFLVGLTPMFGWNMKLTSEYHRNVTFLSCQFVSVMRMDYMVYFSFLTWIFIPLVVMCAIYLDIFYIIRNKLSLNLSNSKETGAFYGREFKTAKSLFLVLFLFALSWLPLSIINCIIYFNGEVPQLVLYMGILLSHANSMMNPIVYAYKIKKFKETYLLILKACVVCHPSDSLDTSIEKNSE
Outline: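 Membranes (20 μg) preloaded with 0.5 nM [125I]I-AB-MECA, 60 min at 25°C, in 50 mM Tris-HCl pH 8.0 with 10 mM MgCl2 and 1 mM EDTA. Dissociation started with 3 μM Cl-IB-MECA, with or without 10 μM modulator. Binding read by rapid filtration at 30 min; reported as % decrease in dissociation versus control (100%).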

Adenosine receptor A2a [2] = biological target: T2, Adenosine receptor A2a (Homo sapiens, UniProt P29274); experiment: Displacement of [3H]CGS21680 from human adenosine A2A receptor in HEK293 cells at 10 uM
[3] = biological target: T3, Adenosine receptor A1 (Homo sapiens) (UniProt P30542); experiment: Displacement of [3H]R-PIA from human adenosine A1 receptor in CHO membrane at 10 uM; format: cell membranes
T3 sequence (whole entry): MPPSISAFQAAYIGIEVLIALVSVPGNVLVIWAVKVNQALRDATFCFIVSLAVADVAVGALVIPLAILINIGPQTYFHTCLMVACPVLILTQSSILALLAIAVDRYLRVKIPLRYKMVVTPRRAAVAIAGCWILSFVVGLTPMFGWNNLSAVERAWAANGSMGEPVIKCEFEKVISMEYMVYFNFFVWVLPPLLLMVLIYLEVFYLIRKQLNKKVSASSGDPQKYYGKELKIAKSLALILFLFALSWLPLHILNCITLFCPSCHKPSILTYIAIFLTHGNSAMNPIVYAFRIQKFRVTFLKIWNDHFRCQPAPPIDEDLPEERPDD

[4] = biological target: T1, Adenosine receptor A3 (Homo sapiens); experiment: Increase of efficacy at human adenosine A3 receptor in CHO cells at 10 uM relative to 2-Cl-IB-MECA
[5] = biological target: T1, Adenosine receptor A3 (Homo sapiens); experiment: Displacement of [125I]I-AB-MECA from human adenosine A3 receptor in CHO membrane at 10 uM; format: cell membranes
Outline: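 Membranes from CHO cells stably expressing human A3AR (20 μg protein) incubated with 0.5 nM [125I]I-AB-MECA and 10 μM test ligand, 60 min at 25°C, in 50 mM Tris·HCl pH 8.0, 10 mM MgCl2, 1 mM EDTA. Nonspecific binding defined with 10 μM NECA; filtration, gamma counting. Mean of 2-4 experiments in duplicate.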

[6] = biological target: T4, Adenosine receptor A2b (Homo sapiens) (UniProt P29275); experiment: Antagonist activity at human adenosine A2B receptor assessed as inhibition of NECA-induced cAMP accumulation in CHO membrane at 10 uM; design: scale not given: the % may be the effect or the level left
T4 sequence (whole entry): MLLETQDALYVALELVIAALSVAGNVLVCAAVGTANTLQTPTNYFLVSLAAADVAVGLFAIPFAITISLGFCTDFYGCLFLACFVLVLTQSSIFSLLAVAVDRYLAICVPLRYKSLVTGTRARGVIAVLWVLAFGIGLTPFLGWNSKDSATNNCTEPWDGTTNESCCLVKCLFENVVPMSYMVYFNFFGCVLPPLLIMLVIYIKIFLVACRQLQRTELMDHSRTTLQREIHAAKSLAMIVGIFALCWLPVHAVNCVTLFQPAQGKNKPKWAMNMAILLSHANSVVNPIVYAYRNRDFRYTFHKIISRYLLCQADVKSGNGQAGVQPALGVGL

Adenosine receptor A2a [7] = biological target: T2, Adenosine receptor A2a; experiment: Displacement of [3H]CGS21680 from human adenosine A2A receptor in HEK293 cells
Adenosine receptor A1 = biological target: T5, Adenosine receptor A1 (Homo sapiens, UniProt P30542); experiment: Displacement of [3H]R-PIA from human adenosine A1 receptor in CHO membrane; format: cell membranes
T5 sequence (P30542 whole entry): T3 sequence (whole entry)
Outline: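 Membranes (40 μg/tube) from CHO cells stably expressing human A1AR, incubated with 2 nM [3H]R-PIA at 25 °C for 60 min in 50 mM Tris·HCl pH 7.4, 10 mM MgCl2. Membranes stored with 3 U/mL adenosine deaminase. Nonspecific binding defined with 10 μM N6-cyclopentyladenosine. Reaction ended by GF/B filtration.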

T2 sequence (P29274 whole entry): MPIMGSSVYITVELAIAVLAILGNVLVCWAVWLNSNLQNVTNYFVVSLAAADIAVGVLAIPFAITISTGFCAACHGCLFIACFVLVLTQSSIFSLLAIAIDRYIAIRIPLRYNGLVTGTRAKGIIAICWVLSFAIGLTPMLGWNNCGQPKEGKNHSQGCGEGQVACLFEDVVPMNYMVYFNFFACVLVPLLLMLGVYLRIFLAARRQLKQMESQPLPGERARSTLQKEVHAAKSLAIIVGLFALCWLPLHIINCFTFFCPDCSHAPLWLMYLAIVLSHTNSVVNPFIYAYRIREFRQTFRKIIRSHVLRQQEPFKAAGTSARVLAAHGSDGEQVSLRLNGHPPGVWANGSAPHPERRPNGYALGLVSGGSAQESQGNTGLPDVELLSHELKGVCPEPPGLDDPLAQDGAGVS

Compound | Activity [1] | Activity (Adenosine receptor A2a [2]) | Activity [3] | Activity [4] | Activity [5] | Activity [6] | Ki (Adenosine receptor A2a [7]) | Ki (Adenosine receptor A1)
Clc1ccc(Nc2nc3ccccc3c3[nH]c(C4CCCC4)nc23)cc1Cl | 144% | 0% | 15% | 141% | 67% | -6.7% | > 10 µM | > 10 µM
Cc1ccc(Nc2nc3ccccc3c3[nH]c(C4CCCC4)nc23)cc1 | 153% |  |  | 128% | 87% | -4.1% |  | 
Clc1ccc(Nc2nc3ccccc3c3[nH]c(C4CCC4)nc23)cc1Cl |  | 0.4% | -5% | 126% | 52% | -5.5% |  | 
COc1ccc(Nc2nc3ccccc3c3nc(C4CCCC4)[nH]c23)cc1 | 166% | 16% |  | 132% | 92% | 7.3% | > 10 µM | 
Clc1ccc(Nc2nc3ccccc3c3[nH]c(C4CCCC4)nc23)cc1 | 159% | 17% | 22% | 136% | 82% | -10.2% | > 10 µM | > 10 µM
Clc1ccc(Nc2nc3ccccc3c3[nH]c(C4CCCCCC4)nc23)cc1Cl | 130% | -2% | -4% | 115% | 68% | -7.3% |  | 
Clc1ccc(Nc2nc3ccccc3c3nc(C4CCCCC4)[nH]c23)cc1Cl | 173% | -1% | -2% | 145% | 45% | -5.6% |  | 
CCCCCc1nc2c(Nc3ccc(Cl)c(Cl)c3)[nH]c3ccccc3c-2n1 | 116% | -1% | 43.9% | 102% | 84% | -9.3% |  | 

Continued, in another order:

Activity [1] | Activity (Adenosine receptor A2a [2]) | Activity [3] | Activity [4] | Activity [5] | Activity [6] | Ki (Adenosine receptor A2a [7]) | Compound | Ki (Adenosine receptor A1)
154% | 91% | 52% | 137% | 84% | -11.6% |  | c1ccc(CCNc2[nH]c3ccccc3c3nc(C4CCCC4)nc2-3)cc1 | 
109% | 68% | 56% | 96% | 67% | 5% |  | c1ccc2c3nc(C4CCCC4)nc-3c(Nc3ccc4c[nH]nc4c3)[nH]c2c1 | 
91% | -0.8% | 1.8% | 92% | 39% | 10.2% |  | Clc1ccc(Nc2[nH]c3ccccc3c3ncnc2-3)cc1Cl | 
174% |  |  | 138% | 90% | -6.8% |  | c1ccc(Nc2nc3ccccc3c3[nH]c(C4CCCC4)nc23)cc1 | 
126% | 74% | 70% | 125% | 89% | 10.1% |  | c1ccc2c3nc(C4CCCC4)nc-3c(Nc3ccc4cc[nH]c4c3)[nH]c2c1 | 
98% | 70% | -4% | 95% | 78% | 9% |  | Clc1ccc(Nc2[nH]c3ccccc3c3nc(-c4ccco4)nc2-3)cc1Cl | 
129% | 49% | 51% | 118% | 56% | -4.1% |  | OCc1cccc(Nc2[nH]c3ccccc3c3nc(C4CCCC4)nc2-3)c1 | 
108% | 8% | 21% | 111% | 69% | -10.7% |  | c1ccc2c3nc(C4CCCC4)nc-3c(Nc3ccc4c(c3)CCC4)[nH]c2c1 | 
145% | 77% | 28% | 147% | 86% | -3.4% |  | c1ccc(CNc2[nH]c3ccccc3c3nc(C4CCCC4)nc2-3)cc1 | 
101% | 60% | 59% | 109% | 80% | 0.3% |  | COc1ccc(CNc2[nH]c3ccccc3c3nc(C4CCCC4)nc2-3)cc1 | 
